Laboratory results from ChEMBL document CHEMBL1255440, “An antimicrobial peptide that targets DNA repair intermediates in vitro inhibits Salmonella growth within murine macrophages” (Antimicrob Agents Chemother, 2010).
Activity calls are given as the source filed them. The rule behind the calls is not given here.

Tested on: Salmonella typhimurium
Test: Antibacterial activity against 1 MOI Salmonella enterica subsp. enterica serovar Typhimurium infected in mouse J774A1 cells assessed as reduction in bacterial growth at 2.5 times MIC
Type: functional, organism-based
Conditions: J774.A1
Outline: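 J774A.1 cells or thioglycolate-elicited BALB/c peritoneal macrophages seeded at 200,000/well, overnight 37°C 5% CO2; infected with GFP strain SDT1416, 1 h invasion, washed, 1 h in DMEM with 15 μg/ml gentamicin. Then fresh DMEM plus 15 μg/ml gentamicin with or without peptide (DMSO vehicle) for 24 h at 37°C; macrophages lysed with 1% Triton X-100, plated on LB agar for CFU.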

With `N=C(N)NCCC[C@H](NC(=O)[C@H](CS)NC(=O)[C@H](Cc1ccc(O)cc1)NC(=O)[C@H](Cc1c[nH]c2ccccc12)NC(=O)[C@H](CCCNC(=N)N)NC(=O)[C@@H](N)Cc1c[nH]c2ccccc12)C(=O)O` as the compound, how does the Activity read?
The Activity was “Active”.
